# Source: ChEMBL document CHEMBL4689842, “EUbOPEN Chemogenomics Library wave 1” (2021)
# Where “and” joins values, the source holds several entries; their conditions need not be identical. Equal values may be shown once.
# Test system: Fibroblast
# Test: Multiplex assay against human fibroblast
# Assay type: toxicity, cell-based
# Method in brief: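 On a CQ1 microscope at 37°C and 5% CO2, live cells were imaged after compound addition. They had been stained at seeding with Hoechst33342, BioTracker Green Microtubule Cytoskeleton Dye, MitoTracker Red and Annexin V Alexa Fluor 680. CellPathfinder machine-learning gating assigned cells to Hoechst high-intensity objects or normal cells, normal cells to healthy, pyknosed or fragmented nuclei, and pyknosed cells to mitotic or apoptotic. Tubulin, mitochondrial-mass and membrane-permeability phenotypes are per cents of healthy-nucleus cells.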
# [1] = 12 h, 1 µM, compound concentration 1 uM, replicate 1
# [2] = 12 h, 1 µM, compound concentration 1 uM, replicate 2
# [3] = 12 h, 10 µM, compound concentration 10 uM, replicate 1
# [4] = 12 h, 10 µM, compound concentration 10 uM, replicate 2
# [5] = 24 h, 1 µM, compound concentration 1 uM, replicate 1
# [6] = 24 h, 1 µM, compound concentration 1 uM, replicate 2
# [7] = 24 h, 10 µM, compound concentration 10 uM, replicate 1
# [8] = 24 h, 10 µM, compound concentration 10 uM, replicate 2
# [9] = 48 h, 10 µM, compound concentration 10 uM, replicate 1
# [10] = 48 h, 10 µM, compound concentration 10 uM, replicate 2
# [11] = 48 h, 1 µM, compound concentration 1 uM, replicate 1
# [12] = 48 h, 1 µM, compound concentration 1 uM, replicate 2
smiles,measurement,setting,value
CCOC(=O)Nc1cc(-c2ccc(C)c(NS(C)(=O)=O)c2)nn2c(C)nnc12,Population Apoptotic (%),[1],75%
same,Population Fragmented Nuclei (%),[1],30%
same,Population Healthy Nuclei (%),[1],44%
same,Population Hoechst High Intensity Objects (%),[1],9%
same,Population Membrane Permeable-Phenotype (%),[1],9%
same,Population Mitochondria Different-Phenotype (%),[1],9%
same,Population Mitotic Cells (%),[1],24%
same,Population Normal (%),[1],90%
same,Population Pyknosed Nuclei (%),[1],24%
same,Population Tubulin-Different-Phenotype (%),[1],10%
same,Total Cell Count,[1],184
same,Population Apoptotic (%),[2],60%
same,Population Fragmented Nuclei (%),[2],55%
same,Population Healthy Nuclei (%),[2],34%
same,Population Hoechst High Intensity Objects (%),[2],35%
same,Population Membrane Permeable-Phenotype (%),[2],16%
same,Population Mitochondria Different-Phenotype (%),[2],16%
same,Population Mitotic Cells (%),[2],40%
same,Population Normal (%),[2],64%
same,Population Pyknosed Nuclei (%),[2],9%
same,Population Tubulin-Different-Phenotype (%),[2],11%
same,Total Cell Count,[2],81
same,Population Apoptotic (%),[3],70% and 66%
same,Population Fragmented Nuclei (%),[3],30% and 28%
same,Population Healthy Nuclei (%),[3],45% and 56%
same,Population Hoechst High Intensity Objects (%),[3],15% and 13%
same,Population Mitochondria Different-Phenotype (%),[3],9% and 14%
same,Population Mitotic Cells (%),[3],29% and 33%
same,Population Normal (%),[3],84% and 86%
same,Population Pyknosed Nuclei (%),[3],23% and 15%
same,Total Cell Count,[3],84 and 231
same,Population Apoptotic (%),[4],50% and 40%
same,Population Healthy Nuclei (%),[4],86%
same,Population Membrane Permeable-Phenotype (%),[4],9% and 0%
same,Population Mitotic Cells (%),[4],50% and 60%
same,Population Normal (%),[4],77% and 97%
same,Population Pyknosed Nuclei (%),[4],2% and 5%
same,Total Cell Count,[4],88 and 101
same,Population Apoptotic (%),[5],61%
same,Population Fragmented Nuclei (%),[5],31%
same,Population Healthy Nuclei (%),[5],55%
same,Population Hoechst High Intensity Objects (%),[5],12%
same,Population Membrane Permeable-Phenotype (%),[5],12%
same,Population Mitochondria Different-Phenotype (%),[5],2%
same,Population Mitotic Cells (%),[5],38%
same,Population Normal (%),[5],87%
same,Population Pyknosed Nuclei (%),[5],12%
same,Population Tubulin-Different-Phenotype (%),[5],2%
same,Total Cell Count,[5],186
same,Population Apoptotic (%),[6],50%
same,Population Fragmented Nuclei (%),[6],48%
same,Population Healthy Nuclei (%),[6],42%
same,Population Hoechst High Intensity Objects (%),[6],31%
same,Population Membrane Permeable-Phenotype (%),[6],26%
same,Population Mitochondria Different-Phenotype (%),[6],5%
same,Population Mitotic Cells (%),[6],50%
same,Population Normal (%),[6],68%
same,Population Pyknosed Nuclei (%),[6],8%
same,Population Tubulin-Different-Phenotype (%),[6],15%
same,Total Cell Count,[6],66
same,Population Apoptotic (%),[7],60% and 56%
same,Population Fragmented Nuclei (%),[7],22% and 18%
same,Population Healthy Nuclei (%),[7],47% and 66%
same,Population Hoechst High Intensity Objects (%),[7],6% and 12%
same,Population Membrane Permeable-Phenotype (%),[7],22% and 8%
same,Population Mitochondria Different-Phenotype (%),[7],6% and 4%
same,Population Mitotic Cells (%),[7],39% and 43%
same,Population Normal (%),[7],94% and 88%
same,Population Pyknosed Nuclei (%),[7],29% and 15%
same,Total Cell Count,[7],100 and 225
same,Population Healthy Nuclei (%),[8],46% and 90%
same,Population Membrane Permeable-Phenotype (%),[8],3% and 0%
same,Population Mitochondria Different-Phenotype (%),[8],10% and 16%
same,Population Mitotic Cells (%),[8],100% and 71%
same,Population Normal (%),[8],71% and 97%
same,Total Cell Count,[8],88 and 137
same,Population Apoptotic (%),[9],54%
same,Population Fragmented Nuclei (%),[9],30%
same,Population Healthy Nuclei (%),[9],56%
same,Population Hoechst High Intensity Objects (%),[9],16%
same,Population Membrane Permeable-Phenotype (%),[9],16%
same,Population Mitochondria Different-Phenotype (%),[9],0%
same,Population Mitotic Cells (%),[9],45%
same,Population Normal (%),[9],83%
same,Population Pyknosed Nuclei (%),[9],12%
same,Population Tubulin-Different-Phenotype (%),[9],8%
same,Total Cell Count,[9],105
same,Population Apoptotic (%),[10],100%
same,Population Fragmented Nuclei (%),[10],18%
same,Population Healthy Nuclei (%),[10],80%
same,Population Hoechst High Intensity Objects (%),[10],10%
same,Population Membrane Permeable-Phenotype (%),[10],2%
same,Population Mitochondria Different-Phenotype (%),[10],1%
same,Population Mitotic Cells (%),[10],0%
same,Population Normal (%),[10],89%
same,Population Pyknosed Nuclei (%),[10],0%
same,Population Tubulin-Different-Phenotype (%),[10],1%
same,Total Cell Count,[10],114
CC1=C(C(=O)Nc2cc3cn[nH]c3cc2F)C(c2ccc(C(F)(F)F)cc2)CC(=O)N1 (stereo unspecified),Population Apoptotic (%),[1],78%
same,Population Fragmented Nuclei (%),[1],29%
same,Population Healthy Nuclei (%),[1],41%
same,Population Hoechst High Intensity Objects (%),[1],12%
same,Population Membrane Permeable-Phenotype (%),[1],20%
same,Population Mitochondria Different-Phenotype (%),[1],6%
same,Population Mitotic Cells (%),[1],21%
same,Population Normal (%),[1],87%
same,Population Pyknosed Nuclei (%),[1],29%
same,Population Tubulin-Different-Phenotype (%),[1],31%
same,Total Cell Count,[1],124
same,Population Apoptotic (%),[2],50%
same,Population Fragmented Nuclei (%),[2],2%
same,Population Healthy Nuclei (%),[2],93%
same,Population Hoechst High Intensity Objects (%),[2],10%
same,Population Membrane Permeable-Phenotype (%),[2],4%
same,Population Mitochondria Different-Phenotype (%),[2],9%
same,Population Mitotic Cells (%),[2],50%
same,Population Normal (%),[2],89%
same,Population Pyknosed Nuclei (%),[2],4%
same,Population Tubulin-Different-Phenotype (%),[2],14%
same,Total Cell Count,[2],76
same,Population Apoptotic (%),[3],55%
same,Population Fragmented Nuclei (%),[3],25%
same,Population Healthy Nuclei (%),[3],46%
same,Population Hoechst High Intensity Objects (%),[3],9%
same,Population Membrane Permeable-Phenotype (%),[3],24%
same,Population Mitochondria Different-Phenotype (%),[3],11%
same,Population Mitotic Cells (%),[3],44%
same,Population Normal (%),[3],90%
same,Population Pyknosed Nuclei (%),[3],27%
same,Population Tubulin-Different-Phenotype (%),[3],50%
same,Total Cell Count,[3],144
same,Population Apoptotic (%),[4],50%
same,Population Fragmented Nuclei (%),[4],21%
same,Population Healthy Nuclei (%),[4],70%
same,Population Membrane Permeable-Phenotype (%),[4],5%
same,Population Mitochondria Different-Phenotype (%),[4],12%
same,Population Mitotic Cells (%),[4],50%
same,Population Pyknosed Nuclei (%),[4],7%
same,Population Tubulin-Different-Phenotype (%),[4],25%
same,Total Cell Count,[4],97
same,Population Apoptotic (%),[5],54%
same,Population Fragmented Nuclei (%),[5],20%
same,Population Healthy Nuclei (%),[5],56%
same,Population Hoechst High Intensity Objects (%),[5],18%
same,Population Membrane Permeable-Phenotype (%),[5],35%
same,Population Mitochondria Different-Phenotype (%),[5],1%
same,Population Mitotic Cells (%),[5],45%
same,Population Normal (%),[5],81%
same,Population Pyknosed Nuclei (%),[5],23%
same,Population Tubulin-Different-Phenotype (%),[5],25%
same,Total Cell Count,[5],127
same,Population Apoptotic (%),[6],42%
same,Population Fragmented Nuclei (%),[6],7%
same,Population Healthy Nuclei (%),[6],86%
same,Population Hoechst High Intensity Objects (%),[6],4%
same,Population Membrane Permeable-Phenotype (%),[6],10%
same,Population Mitochondria Different-Phenotype (%),[6],13%
same,Population Mitotic Cells (%),[6],57%
same,Population Normal (%),[6],95%
same,Population Pyknosed Nuclei (%),[6],6%
same,Population Tubulin-Different-Phenotype (%),[6],16%
same,Total Cell Count,[6],93
same,Population Apoptotic (%),[7],40%
same,Population Fragmented Nuclei (%),[7],25%
same,Population Healthy Nuclei (%),[7],54%
same,Population Hoechst High Intensity Objects (%),[7],9%
same,Population Membrane Permeable-Phenotype (%),[7],22%
same,Population Mitochondria Different-Phenotype (%),[7],8%
same,Population Mitotic Cells (%),[7],59%
same,Population Normal (%),[7],90%
same,Population Pyknosed Nuclei (%),[7],19%
same,Population Tubulin-Different-Phenotype (%),[7],40%
same,Total Cell Count,[7],125
same,Population Apoptotic (%),[8],75%
same,Population Fragmented Nuclei (%),[8],23%
same,Population Healthy Nuclei (%),[8],68%
same,Population Hoechst High Intensity Objects (%),[8],6%
same,Population Membrane Permeable-Phenotype (%),[8],4%
same,Population Mitochondria Different-Phenotype (%),[8],14%
same,Population Mitotic Cells (%),[8],25%
same,Population Normal (%),[8],93%
same,Population Pyknosed Nuclei (%),[8],8%
same,Population Tubulin-Different-Phenotype (%),[8],29%
same,Total Cell Count,[8],119
same,Population Apoptotic (%),[11],66%
same,Population Fragmented Nuclei (%),[11],33%
same,Population Healthy Nuclei (%),[11],48%
same,Population Hoechst High Intensity Objects (%),[11],11%
same,Population Membrane Permeable-Phenotype (%),[11],19%
same,Population Mitochondria Different-Phenotype (%),[11],5%
same,Population Mitotic Cells (%),[11],33%
same,Population Normal (%),[11],88%
same,Population Pyknosed Nuclei (%),[11],18%
same,Population Tubulin-Different-Phenotype (%),[11],14%
same,Total Cell Count,[11],131
same,Population Apoptotic (%),[12],33%
same,Population Fragmented Nuclei (%),[12],31%
same,Population Healthy Nuclei (%),[12],65%
same,Population Hoechst High Intensity Objects (%),[12],22%
same,Population Membrane Permeable-Phenotype (%),[12],6%
same,Population Mitochondria Different-Phenotype (%),[12],0%
same,Population Mitotic Cells (%),[12],66%
same,Population Normal (%),[12],77%
same,Population Pyknosed Nuclei (%),[12],3%
same,Population Tubulin-Different-Phenotype (%),[12],23%
same,Total Cell Count,[12],127
same,Population Apoptotic (%),[9],46%
same,Population Fragmented Nuclei (%),[9],33%
same,Population Healthy Nuclei (%),[9],54%
same,Population Hoechst High Intensity Objects (%),[9],11%
same,Population Membrane Permeable-Phenotype (%),[9],26%
same,Population Mitochondria Different-Phenotype (%),[9],4%
same,Population Mitotic Cells (%),[9],53%
same,Population Normal (%),[9],88%
same,Population Pyknosed Nuclei (%),[9],11%
same,Population Tubulin-Different-Phenotype (%),[9],23%
same,Total Cell Count,[9],130
same,Population Apoptotic (%),[10],62%
same,Population Fragmented Nuclei (%),[10],26%
same,Population Healthy Nuclei (%),[10],65%
same,Population Membrane Permeable-Phenotype (%),[10],7%
same,Population Mitochondria Different-Phenotype (%),[10],1%
same,Population Mitotic Cells (%),[10],37%
same,Population Pyknosed Nuclei (%),[10],8%
same,Population Tubulin-Different-Phenotype (%),[10],22%
same,Total Cell Count,[10],109
